Source: ChEMBL document CHEMBL1149585, “Toward the development of chemoprevention agents. Part 1: Design, synthesis, and anti-inflammatory activities of a new class of 2,5-disubstituted-dioxacycloalkanes” (Bioorg Med Chem, 2007)

Assays:
Mus musculus [1] = experiment: Toxicity in mouse assessed as tail bleeding time at 200 mg/kg, po after 60 mins; assay type: organism-based; parameters: dose 200 mg/kg, route oral; details: in vivo, 1 h
In short: (§1)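 Male mice (18–22 g) were dosed orally, and bleeding time was recorded before dosing and at each post-dose time. Each mouse was held in a tube with its tail protruding, and a 2 mm tail cut was made. Blood was wiped away with tissue every 30 s until bleeding ceased, and the time was recorded. The comparison group received NS.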

Mus musculus [2] = experiment: Toxicity in mouse assessed as tail bleeding time at 200 mg/kg, po after 45 mins; assay type: organism-based; parameters: dose 200 mg/kg, route oral; details: in vivo, 0.75 h; in short: as §1
Mus musculus [3] = experiment: Toxicity in mouse assessed as tail bleeding time at 200 mg/kg, po after 90 mins; assay type: organism-based; parameters: dose 200 mg/kg, route oral; details: in vivo, 1.5 h; in short: as §1
Mus musculus [4] = experiment: Toxicity in mouse assessed as tail bleeding time at 200 mg/kg, po after 30 mins; assay type: organism-based; parameters: dose 200 mg/kg, route oral; details: in vivo, 0.5 h; in short: as §1
Mus musculus [5] = experiment: Inhibition of xylene-induced ear edema in Kunming mouse at 20 mg/kg, po after 2 hrs relative to control; assay type: functional
In short: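 Male Kunming mice (groups of 12; n = 11 per table footnote) were dosed orally as a suspension in 0.5% CMC, with CMC vehicle and positive control groups. After 30 min, 0.03 ml xylene went on both surfaces of the right ear, with the left ear as control. Mice were killed 2 h later. 7 mm ear punches were weighed, and edema was taken as right minus left weight. Groups were compared by one-way ANOVA, p < 0.05.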

Row | SMILES | Activity (Mus musculus [1]) | Activity (Mus musculus [2]) | Activity (Mus musculus [3]) | Activity (Mus musculus [4]) | inhibition in vivo at 20 mg/kg (Mus musculus [5])
1 | C[C@@H]1O[C@H](c2ccccc2)OC[C@H]1NC(=O)c1ccccc1 | 118.6 s | 118.9 s | 118.9 s | 118.7 s | 43.9%
2 | O=C(N[C@H]1CCO[C@H](c2ccc(Cl)cc2)OC1)c1ccccc1 |  |  |  |  | 29.5%
3 | O=C(Cc1ccccc1)N[C@H]1CO[C@H](c2ccc([N+](=O)[O-])cc2)OC1 | 117.6 s | 120.2 s | 117.7 s | 120.7 s | 44.6%
4 | O=C(N[C@H]1CCO[C@@H](c2cccc([N+](=O)[O-])c2)OC1)c1ccccc1 |  |  |  |  | 21.8%
5 | O=C(N[C@H]1CO[C@H](c2cccc([N+](=O)[O-])c2)OC1)c1ccccc1 | 118.4 s | 118 s | 118.7 s | 118.8 s | 45.2%
6 | O=C(Cc1ccccc1)N[C@H]1CCCO[C@H](c2ccc(Cl)cc2)OC1 |  |  |  |  | 23.1%
7 | C[C@@H]1O[C@H](c2ccc(Cl)cc2)OC[C@H]1NC(=O)c1ccccc1 | 118.7 s | 118.6 s | 118.6 s | 119.6 s | 47.1%
8 | C[C@@H]1O[C@H](c2ccc([N+](=O)[O-])cc2)OC[C@H]1NC(=O)c1ccccc1 | 118.8 s | 118.1 s | 119 s | 117.8 s | 55.4%
9 | Cc1ccc([C@H]2OC[C@H](NC(=O)Cc3ccccc3)CO2)cc1 | 118.4 s | 118.6 s | 119.2 s | 117.2 s | 35.6%
10 | O=C(Cc1ccccc1)N[C@H]1CO[C@H](c2ccc(Cl)cc2)OC1 | 119.5 s | 119.2 s | 118.4 s | 117.9 s | 42%
11 | O=C(N[C@H]1CCO[C@@H](c2ccc(Cl)cc2)OC1)c1ccccc1 |  |  |  |  | 28.2%
12 | O=C(Cc1ccccc1)N[C@H]1CO[C@@H](c2ccccc2)OC1 | 117.8 s | 119.3 s | 118.9 s | 118.5 s | 38.5%
13 | O=C(Cc1ccccc1)N[C@H]1CO[C@H](c2cccc([N+](=O)[O-])c2)OC1 | 119.2 s | 118.5 s | 118.6 s | 117.7 s | 42.6%
14 | Cc1ccc([C@H]2OC[C@@H](NC(=O)Cc3ccccc3)CO2)cc1 | 118.4 s | 118.6 s | 119.2 s | 117.2 s | 36.5%
15 | C[C@@H]1O[C@H](c2ccc(Cl)cc2)OC[C@H]1NC(=O)Cc1ccccc1 | 118.6 s | 119.6 s | 119 s | 118.4 s | 46.1%
16 | C[C@@H]1O[C@H](/C=C/c2ccccc2)OC[C@H]1NC(=O)Cc1ccccc1 |  |  |  |  | 33.3%
17 | O=C(Cc1ccccc1)N[C@H]1CCO[C@H](c2ccc(Cl)cc2)OC1 |  |  |  |  | 23.7%
18 | O=C(Cc1ccccc1)N[C@H]1CCO[C@H](c2cccc([N+](=O)[O-])c2)OC1 |  |  |  |  | 20.1%
19 | O=C(Cc1ccccc1)N[C@H]1CCO[C@@H](c2ccc(Cl)cc2)OC1 |  |  |  |  | 24.4%
20 | O=C(Cc1ccccc1)N[C@H]1CO[C@@H](c2ccc([N+](=O)[O-])cc2)OC1 | 117.6 s | 120.2 s | 117.7 s | 120.7 s | 43.3%
21 | O=C(Cc1ccccc1)N[C@H]1CO[C@@H](c2cccc([N+](=O)[O-])c2)OC1 | 119.2 s | 118.5 s | 118.6 s | 117.7 s | 41.3%
22 | Cc1ccc([C@H]2OC[C@@H](NC(=O)Cc3ccccc3)[C@H](C)O2)cc1 | 119 s | 118.6 s | 118.5 s | 117.9 s | 41%
23 | C[C@@H]1O[C@@H](c2ccc([N+](=O)[O-])cc2)OC[C@H]1NC(=O)Cc1ccccc1 | 117.9 s | 118.5 s | 117.2 s | 117.8 s | 55.8%
24 | C[C@@H]1O[C@@H](c2cccc([N+](=O)[O-])c2)OC[C@H]1NC(=O)Cc1ccccc1 | 118.5 s | 118.7 s | 118.6 s | 120.1 s | 47.1%
25 | C[C@@H]1O[C@@H](c2ccccc2)OC[C@H]1NC(=O)c1ccccc1 |  |  |  |  | 43.9%

Row | SMILES | Activity (Mus musculus [1]) | Activity (Mus musculus [2]) | Activity (Mus musculus [3]) | Activity (Mus musculus [4]) | inhibition in vivo at 20 mg/kg (Mus musculus [5])
26 | C[C@@H]1O[C@H](c2ccc([N+](=O)[O-])cc2)OC[C@H]1NC(=O)Cc1ccccc1 | 117.9 s | 118.5 s | 117.2 s | 117.8 s | 55.1%
27 | C[C@@H]1O[C@H](c2cccc([N+](=O)[O-])c2)OC[C@H]1NC(=O)Cc1ccccc1 | 118.5 s | 118.7 s | 118.6 s | 120.1 s | 46.5%
28 | O=C(Cc1ccccc1)N[C@H]1CO[C@@H](/C=C/c2ccccc2)OC1 |  |  |  |  | 27.2%
29 | O=C(Cc1ccccc1)N[C@H]1CCCO[C@H](c2cccc([N+](=O)[O-])c2)OC1 |  |  |  |  | 19.2%
30 | O=C(Cc1ccccc1)N[C@H]1CCCO[C@@H](c2ccc([N+](=O)[O-])cc2)OC1 |  |  |  |  | 20.8%
31 | O=C(Cc1ccccc1)N[C@H]1CO[C@@H](c2ccc(Cl)cc2)OC1 | 119.5 s | 119.2 s | 118.4 s | 117.9 s | 43.6%
32 | C[C@@H]1O[C@@H](c2ccccc2)OC[C@H]1NC(=O)Cc1ccccc1 | 118.6 s | 119 s | 117.9 s | 118.5 s | 40%
33 | O=C(Cc1ccccc1)N[C@H]1CCCO[C@@H](c2ccc(Cl)cc2)OC1 |  |  |  |  | 23.7%
34 | O=C(Cc1ccccc1)N[C@H]1CCO[C@@H](c2cccc([N+](=O)[O-])c2)OC1 |  |  |  |  | 21.2%
35 | O=C(N[C@H]1CCO[C@H](c2ccc([N+](=O)[O-])cc2)OC1)c1ccccc1 |  |  |  |  | 19.2%
36 | O=C(Cc1ccccc1)N[C@H]1CO[C@H](/C=C/c2ccccc2)OC1 |  |  |  |  | 29.5%
37 | O=C(Cc1ccccc1)N[C@H]1CCO[C@H](c2ccc([N+](=O)[O-])cc2)OC1 |  |  |  |  | 18.9%
38 | O=C(Cc1ccccc1)N[C@H]1CCO[C@@H](c2ccc([N+](=O)[O-])cc2)OC1 |  |  |  |  | 19.6%
39 | O=C(N[C@H]1CCO[C@H](c2cccc([N+](=O)[O-])c2)OC1)c1ccccc1 |  |  |  |  | 20.8%
40 | O=C(N[C@H]1CCO[C@@H](c2ccc([N+](=O)[O-])cc2)OC1)c1ccccc1 |  |  |  |  | 20.2%
41 | O=C(Cc1ccccc1)N[C@H]1CCCO[C@@H](c2cccc([N+](=O)[O-])c2)OC1 |  |  |  |  | 19.9%
42 | O=C(N[C@H]1CO[C@H](c2ccc([N+](=O)[O-])cc2)OC1)c1ccccc1 | 118.6 s | 117.7 s | 118.9 s | 119.5 s | 48.7%
43 | Cc1ccc([C@@H]2OC[C@@H](NC(=O)c3ccccc3)[C@H](C)O2)cc1 | 118.9 s | 118.5 s | 117.7 s | 120.4 s | 44.9%
44 | C[C@@H]1O[C@H](c2cccc([N+](=O)[O-])c2)OC[C@H]1NC(=O)c1ccccc1 | 119.5 s | 118.2 s | 118.2 s | 118.9 s | 
45 | C[C@@H]1O[C@H](c2ccccc2)OC[C@H]1NC(=O)Cc1ccccc1 | 118.6 s | 119 s | 117.9 s | 118.5 s | 41.3%
46 | Cc1ccc([C@@H]2OC[C@@H](NC(=O)Cc3ccccc3)[C@@H](C)O2)cc1 | 119 s | 118.6 s | 118.5 s | 117.9 s | 42.3%
47 | O=C(Cc1ccccc1)N[C@H]1CO[C@H](c2ccccc2)OC1 | 117.8 s | 119.3 s | 118.9 s | 118.5 s | 37.8%
48 | C[C@@H]1O[C@@H](/C=C/c2ccccc2)OC[C@H]1NC(=O)Cc1ccccc1 |  |  |  |  | 32.1%
49 | O=C(Cc1ccccc1)N[C@H]1CCCO[C@H](c2ccc([N+](=O)[O-])cc2)OC1 |  |  |  |  | 19.9%
50 | C[C@H]1O[C@@H](c2ccc(Cl)cc2)OC[C@H]1NC(=O)Cc1ccccc1 | 118.6 s | 119.6 s | 119 s | 118.4 s | 46.4%
